# High-throughput results as filed in PubChem.
# PAD4 inh – inhibitors of human PAD4; Q9UM07; recombinant PAD4, RCA probe fluorescence polarization; inhibition, % at 6.36 µM; 330,000 tested, 0.41% active;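 active means percent inhibition above a cutoff equal to the mean of all tested compounds plus 3 SD, cut at about 15% in these data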;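 further: 0% = PAD4 with RCA probe and DMSO and 100% = probe without PAD4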
# LYPLA2 inh – blocks human lysophospholipase 2, a PME1 counter-screen; 320,000 tested, 0.38% active; recombinant LYPLA2, FP-Rh probe fluorescence polarization; inhibition, % at 5.9 µM; O95372; AID 2177;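 active means inhibition above the screen-wide mean plus 3 SD, limit set per campaign, cut at about 26% in these data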;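 further: 0% = LYPLA2 with DMSO and 100% = wells lacking LYPLA2 enzyme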
# Target sequence (O95372 whole entry, looked up): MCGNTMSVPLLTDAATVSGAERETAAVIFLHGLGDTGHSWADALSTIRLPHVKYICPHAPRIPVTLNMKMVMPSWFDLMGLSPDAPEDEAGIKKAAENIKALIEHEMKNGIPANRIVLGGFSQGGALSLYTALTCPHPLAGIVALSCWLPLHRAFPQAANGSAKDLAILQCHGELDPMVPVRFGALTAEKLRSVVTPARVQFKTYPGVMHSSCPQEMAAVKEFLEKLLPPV
# Fam108B counter – counter-screen for RBBP9 inhibitors: inhibitors of mouse Fam108B | inhibition, % at 9.51 µM | AID 1947 | recombinant Fam108B, FP-Rh probe fluorescence polarization | 300,000 tested, 0.33% active;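 active means inhibition above the screen mean inhibition plus 3 SD, computed separately per campaign, cut at about 18% in these data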;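 further: inhibitors lower polarization as less probe binds the enzyme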
# PME-1 inh – PME-1 (human) inhibition; inhibition, % at 5.9 µM; recombinant PME-1, FP-Rh probe fluorescence polarization; 320,000 tested, 0.53% active; Q9Y570;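 active means inhibition above the campaign mean of all compounds plus 3 SD, cut at about 26% in these data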;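 further: competitive labeling of PME-1 active site by serine hydrolase directed probe; 0% = PME-1 with DMSO and 100% = wells lacking PME-1 enzyme; inhibitors block probe labeling so polarization falls and inhibition rises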
# LYPLA1 counter – blocks human lysophospholipase 1, a PME1 counter-screen; O75608; recombinant LYPLA1, FP-Rh probe fluorescence polarization; inhibition, % at 5.9 µM; 320,000 tested, 0.16% active; AID 2174;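 active means inhibition above the mean of all tested compounds plus 3 SD, set per campaign, cut at about 14% in these data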;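 further: inhibitors block serine hydrolase probe labeling of LYPLA1 so polarization falls; 0% = enzyme with DMSO and 100% = wells lacking LYPLA1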
# Target sequence (O75608 whole entry, looked up): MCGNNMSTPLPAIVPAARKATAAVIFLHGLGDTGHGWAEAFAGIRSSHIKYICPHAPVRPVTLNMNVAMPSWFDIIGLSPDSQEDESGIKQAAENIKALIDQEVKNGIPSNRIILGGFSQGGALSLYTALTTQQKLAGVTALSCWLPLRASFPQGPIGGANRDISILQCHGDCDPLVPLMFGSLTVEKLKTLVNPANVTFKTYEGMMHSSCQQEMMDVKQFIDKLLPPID
# RBBP9 inh – inhibitors of human serine hydrolase RBBP9. recombinant RBBP9, FP-Rh probe fluorescence polarization. inhibition, % at 7.94 µM. 220,000 tested, 0.2% active. AID 1515;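 active means inhibition above the campaign mean of all tested compounds plus 3 SD, cut at about 14% in these data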;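 further: plate controls were DMSO wells with RBBP9 for no effect and wells lacking RBBP9 protein for full effect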
# Target sequence (O75884 whole entry, looked up): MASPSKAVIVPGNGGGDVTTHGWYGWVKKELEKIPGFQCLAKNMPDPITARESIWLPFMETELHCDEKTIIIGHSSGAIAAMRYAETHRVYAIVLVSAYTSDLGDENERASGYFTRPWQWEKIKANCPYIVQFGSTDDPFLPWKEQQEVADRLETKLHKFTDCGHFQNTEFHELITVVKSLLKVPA
#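 Assay system: recombinant human RBBP9; Reagent: Serine-hydrolase probe FP-Rh, 375 nM pre-mixing; Doses: 7.94 µM single dose, 0.794% DMSO; Incubation: 30 min then 45 min, 25 °C; Detection: fluorescence polarization (mP), excitation 525 nm, emission 598 nm; Evaluation: percent inhibition from mP, scaled between DMSO and no-protein wells.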
# Fam108b confirm – confirmation of mouse Fam108b serine hydrolase inhibitors; 930 tested, 44% active; recombinant Fam108b, FP-Rh probe fluorescence polarization; shares compounds with Fam108B counter; inhibition, % at 9.51 µM;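 active means inhibition above a limit from the primary screen, the mean over all compounds plus 3 SD, cut at about 19% in these data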;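 further: 0% = median of active Fam108b wells and 100% = catalytically dead S170A mutant; inhibitors free the probe so polarization falls as inhibition rises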
# Fam108b inh – mouse ABHD17B inhibition. 260 tested, 44% active. recombinant Fam108b, gel-based ABPP, fluorophosphonate probe. shares compounds with Fam108B counter. inhibition, % at 20 µM; in the data active means inhibition above about 40%
# * hit, by the source's call; nt = no result given. In the library only some 1.3% were active in any assay of this set; here they are far more common.
SMILES,PAD4 inh,LYPLA2 inh,Fam108B counter,PME-1 inh,LYPLA1 counter,RBBP9 inh,Fam108b confirm,others
O=C(Nc1ccc2cn[nH]c2c1)c1c(Cl)cccc1Cl,0,6,-3,-4,2,-2,nt,
CCc1nc(Nc2cc(OC)ccc2OC)c2oc3ccccc3c2n1,0,3,-2,6,-3,nt,nt,
Cn1ccnc1C(=O)c1ccccc1Cl,7,8,52*,-3,2,nt,-7,
Cn1c(O)c(C=NNC(=O)c2cc3ccccc3cc2O)c2ccccc21,nt,nt,nt,nt,nt,nt,nt,Fam108b inh=55*
O=C(CNc1cccc2ccccc12)N/N=C/c1ccc(C(=O)O)cc1,1,1,11,14,5,4,nt,
CCc1cc(C(Cc2ccc3ccccc3n2)=NO)c(O)cc1O,nt,nt,nt,nt,nt,nt,nt,Fam108b inh=40*
N#Cc1cccc(NC(=O)CSc2ccc3c4c(cccc24)C(=O)c2ccccc2-3)c1,7,1,35*,10,-1,4,21*,
Cc1cc(Cl)c(OCCCCNC(C)(C)C)c(Br)c1,-3,-6,-4,1,-5,1,nt,
COc1ccc2nc(N3C(=O)/C(=C/c4ccccc4)NC3=S)sc2c1,-15,-3,20*,58*,4,-13,22*,
O=C(NCc1ccco1)c1cccc(Nc2nc3ccc(Br)cc3[nH]2)c1,-2,-37,25*,24,-17,-2,11,
N=c1c(C(=O)NC2CCCCC2)cc2c(=O)n3ccccc3nc2n1CCc1ccccc1,-6,-4,2,4,-2,nt,nt,
NC(=S)Nc1cccc2[nH]ccc12,-3,-2,-1,2,1,-6,nt,
Cc1ccc(C2=NC3(CCCCC3)N=C2SCC(=O)Nc2ccc3c(c2)OCCO3)cc1,4,-17,-10,-8,-6,-1,nt,
CN(C)c1ccc(C=NN2C(=S)SC(C)(C)C2N(O)C(=O)Nc2ccc([N+](=O)[O-])cc2)cc1 (configuration not stated),nt,nt,nt,nt,nt,nt,nt,Fam108b inh=95*
COc1cc(C(C)=O)ccc1OCc1cc(C(=O)N2CCSCC2)no1,-2,1,-3,4,4,nt,nt,
CCOC(=O)CSc1nnnn1-c1cc(OC)c(Cl)cc1OC,2,-3,-1,2,-3,-3,nt,
Cc1[nH]c2c(C)cccc2c1CCNC(=O)c1ccc2c(c1[N+](=O)[O-])C(=O)c1ccccc1C2=O,-4,8,23*,31*,-3,8,30*,Fam108b inh=60*
S=C(NCc1ccccc1)NCc1cccc(CNC(=S)NCc2ccccc2)c1,2,0,36*,35*,2,-10,25*,
CC(C)(C)c1ccc(C(=O)N2CCC(C(=O)NC3CC3)CC2)cc1,-2,4,-4,3,-3,nt,nt,
COc1cc([N+](=O)[O-])ccc1NC(=O)Nc1ccc2c(c1)OCCO2,1,3,19*,19,-1,2,1,
C/C=C(\C)C(=O)NCCN1C2=NC[C@H](C(C)C)N2C[C@@H]1Cc1ccc(OC)cc1,-4,-1,21*,4,3,3,-7,
CCc1cccc2cc3c(N)c(C(=O)Nc4ccc(S(=O)(=O)N5CCCC5)cc4)sc3nc12,3,14,54*,38*,-8,-6,-17,
Cc1ccc(C)[n+](CC(=O)N2CCCCC2)c1,nt,nt,nt,nt,nt,-7,nt,
Cc1cccc(NC(=O)CCNC(=O)c2ccc(Br)cc2)c1,0,2,-1,0,-3,nt,nt,
CCCC(=O)NNc1c2ccccc2nc2ccccc12,-3,1,0,-2,2,3,nt,
SMILES,PAD4 inh,LYPLA2 inh,Fam108B counter,PME-1 inh,LYPLA1 counter,RBBP9 inh,Fam108b confirm,others
CC(=O)Nc1ccc(NC(=O)CSc2nnc3ccc(-c4cccnc4)nn23)cc1,-6,3,-2,2,5,nt,nt,
COC/C=C/C1=CC2=CC(=O)C(C)(OC(=O)c3cnc4ccccc4n3)C(=O)C2=CN1CCCCO (configuration not stated),-2,3,3,-1,-2,nt,nt,
Cc1ccc(-c2nn(-c3ccccc3)cc2/C=C/C(=O)Nc2nccs2)cc1,-3,-13,-3,-9,-2,-4,nt,
Nc1c(C(=O)NC2CC2)sc2nc3c(c(-c4ccco4)c12)CC/C3=C/c1ccco1,-13,2,33*,10,-9,1,14,
Cc1ccc(C(C(=O)NC(C)(C)C)N(CCCN2CCOCC2)C(=O)c2ccc(-c3ccccc3)[nH]2)o1 (configuration not stated),-1,-5,-5,-7,-6,-9,nt,
O=C(CCn1cccn1)Nc1ccc2c(c1)OCO2,0,6,18*,8,-3,nt,6,
COc1cccc(NC(=O)C2CC(=O)N(C)C(=Nc3cccc(F)c3)S2)c1 (configuration not stated),-3,5,3,-2,-7,-5,nt,
N=c1oc2cc(O)ccc2cc1C(=O)Nc1ccc(Cl)cc1,1,2,22*,3,9,nt,-5,
C=C1c2cccc(O)c2C(O)=C2C(=O)[C@]3(O)C(O)=C(C(N)=O)C(=O)[C@@H](N(C)C)[C@@H]3[C@@H](O)[C@H]12,-10,14,26*,0,-7,37*,-5,
COc1ccc(S(=O)(=O)N2CCOCC2)cc1NC(=O)Cn1nnc2ccccc2c1=O,-6,5,-3,3,-1,-5,nt,
COc1ccc(C(=O)CCN2CCCCCC2)cc1,4,-3,-3,1,-2,1,nt,
CCCC1Nc2ccc(C(=O)O)cc2C2C=CCC12 (configuration not stated),6,0,25*,-22,-5,7,1,
O=C(NCC1CC1)c1ccc(Nc2nc3ccc(Br)cc3[nH]2)cc1,0,-6,19*,7,-13,3,48*,Fam108b inh=75*
CC(=O)Nc1ccc(N=Cc2c(O)c(C(=O)Nc3ccccc3)cc3ccccc23)cc1,-4,0,22*,3,0,3,14,
O=C1CCCCC1C(O)c1ccc(Cl)cc1 (configuration not stated),-4,4,-1,0,0,-1,nt,
O=C(NCc1ccco1)c1cc2ccccc2o1,1,-3,0,-3,-2,-3,nt,
COC(=O)c1cc(=O)c2c(C)nc(C(Cl)(Cl)Cl)nc2[nH]1,-2,-4,3,-3,1,1,nt,
O=C(Nc1cccc(S(=O)(=O)N2CCCCC2)c1)C1CC1,1,2,nt,0,0,nt,nt,
CCCCCNC(=O)c1ccc2c(=O)[nH]c3c(C(=O)NCC4CCCO4)sc(=S)n3c2c1 (configuration not stated),-5,16,21*,8,-1,2,12,
